Assay results collected from several papers.
Effect on: cell growth or viability

SMILES	cell line	test	setting	quantity	value
CC(=O)c1c(C)c2cnc(Nc3ccc(C4CCN(CCS(C)(=O)=O)CC4)cn3)nc2n(C2CCCC2)c1=O	T47D	ATP luminescence	72 h	IC50	177 nM
N#C[Se]Cc1cc(=O)oc2cc(O)ccc12	T47D	SRB		GI50	35000 nM
Cc1ncsc1-c1ccc([C@H](C)NC(=O)[C@@H]2C[C@@H](O)CN2C(=O)[C@@H](c2cc(N3CCC(CN4CCC(OC5CC(Oc6cc(N7C8CCC7CN(c7cc(-c9ccccc9O)nnc7N)C8)ccn6)C5)CC4)CC3)no2)C(C)C)cc1 (stereo partly shown)	LNCaP	ATP luminescence	7 days	IC50	3.2 nM
O=C1c2ccccc2-c2c3c(cc4ccnc1c24)OCO3	T47D	MTT	75 h	IC50	15900 nM
N.N.[Cl][Pt][Cl]	JVM-3	ATP luminescence	10 µM, 72 h	inhibition	100%
O=[N+]([O-])c1ccc(NCCCCCCN=C=S)c2nonc12	T47D	MTT	24 h	IC50	1200 nM
CC[C@@]1(O)C(=O)OCc2c1cc1n(c2=O)Cc2cc3ccccc3nc2-1	MIA PaCa-2	SRB	48 h	IC50	151 nM
Cc1cc(=O)oc2cc(OCCCC[Se]C#N)ccc12	MIA PaCa-2	SRB		GI50	2600 nM
C[S+]([O-])CCCCN=C=S (stereo not shown)	T47D	MTT	24 h	IC50	30400 nM
COC(=O)c1cc(C(C)=NNc2nc(-c3ccc(S(=O)(=O)F)cc3)cs2)ccc1O	T47D	MTT	96 h	IC50	26300 nM
